Experimental data as given in ChEMBL document CHEMBL1140698, “Design, synthesis, and anti-inflammatory properties of orally active 4-(phenylamino)-pyrrolo[2,1-f][1,2,4]triazine p38alpha mitogen-activated protein kinase inhibitors” (J Med Chem, 2008).

Columns and labels:
[1] = Mean residence time in mouse at 5 mg/kg, iv or 10 mg/kg, po; format: ADME, organism-based; conditions: in vivo
Method in brief: (§1)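 Mice dosed at 5 mg/kg i.v. or 10 mg/kg p.o., 3 mice per group. Values given as average ± SEM.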

[2] = Drug level in rat plasma at 10 mg/kg, po after 0.5 hrs; format: ADME, organism-based; design: dose 10 mg/kg, route oral
Method in brief: (§2)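 Rats given a single oral 10 mg/kg dose in 9/0.5/0.5 water/EtOH/Tween 80. Plasma drug level measured at 0.5 h and AUC0-4h calculated, each as the average of 2 rats.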

[3] = Metabolic stability in human liver microsome after 10 mins; format: ADME; conditions: liver microsomes, read-out: Stability
Method in brief: (§3)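 Rat or pooled human (10 donors) liver microsomes at about 1 mg/mL protein, 1 mM NADPH, 56 mM potassium phosphate pH 7.4, compound 3 µM final, 37 °C. Quenched with acetonitrile and parent drug quantified by LC/MS/MS. Percent parent remaining at 10 min, n = 1.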

[4] = Volume of distribution at steady state in mouse 5 mg/kg, iv or 10 mg/kg, po; format: ADME, organism-based; conditions: in vivo, read-out: Vdss; method in brief: as §1
Caco-2 = experiment: Intrinsic permeability across human Caco-2 cells; format: ADME, cell-based
[5] = Half life in mouse at 5 mg/kg, iv or 10 mg/kg, po; format: ADME, organism-based; conditions: in vivo; method in brief: as §1
[6] = Clearance in mouse at 5 mg/kg, iv or 10 mg/kg, po; format: ADME, organism-based; conditions: in vivo; method in brief: as §1
[7] = AUC (0 to 4 hrs) in rat at 10 mg/kg, po; format: ADME, organism-based; design: time < 4 hr, dose 10 mg/kg, route oral; conditions: plasma; method in brief: as §2
[8] = Tmax in mouse at 5 mg/kg, iv or 10 mg/kg, po; format: ADME, organism-based; conditions: in vivo; method in brief: as §1
[9] = Bioavailability in mouse at 10 mg/kg, po; format: ADME, organism-based; conditions: in vivo; method in brief: as §1
[10] = Metabolic stability in rat liver microsome after 10 mins; format: ADME; conditions: liver microsomes, read-out: Stability; method in brief: as §3
[11] = AUC (0 to 8 hrs) in mouse 5 mg/kg, iv or 10 mg/kg, po; format: ADME, organism-based; conditions: plasma; method in brief: as §1
[12] = Cmax in mouse at 5 mg/kg, iv or 10 mg/kg, po; format: ADME, organism-based; conditions: in vivo; method in brief: as §1

Compound	MRT [1] [h]	concentration at 0.5 h [2] [µM]	remaining at 10 min [3] [%]	Vd [4] [L/kg]	Papp (Caco-2) [×10⁻⁶ cm/s]	half-life [5] [h]	clearance [6] [mL/min/kg]	AUC(0-t) at 4 h [7] [µM·h]	Tmax [8] [h]	bioavailability [9] [%]	remaining at 10 min [10] [%]	AUC(0-t) [11] [µM·h]	Cmax [12] [µM]
CONC(=O)c1ccc(C)c(Nc2ncnn3cc(C(=O)NCc4ccccn4)c(C)c23)c1	–	3.4	–	–	–	–	–	2.8	–	–	–	–	–
CCCNC(=O)c1cn2ncnc(Nc3cc(C(=O)NOC)ccc3C)c2c1C	1	6.6	83	1.6	5.8	2.5	28	2.1	0.25	97	82	13	18
CONC(=O)c1ccc(C)c(Nc2ncnn3cc(C(=O)NC(C)C)c(C)c23)c1	–	3.8	–	–	–	–	–	3.7	–	–	–	–	–
CC[C@H](C)NC(=O)c1cn2ncnc(Nc3cc(C(=O)NOC)ccc3C)c2c1C	–	4.3	62	–	–	–	–	9.2	–	–	96	–	–

The remaining lines, values ahead:

MRT [1] [h]	concentration at 0.5 h [2] [µM]	remaining at 10 min [3] [%]	Vd [4] [L/kg]	Papp (Caco-2) [×10⁻⁶ cm/s]	half-life [5] [h]	clearance [6] [mL/min/kg]	AUC(0-t) at 4 h [7] [µM·h]	Tmax [8] [h]	bioavailability [9] [%]	remaining at 10 min [10] [%]	AUC(0-t) [11] [µM·h]	Cmax [12] [µM]	Compound
1.4	0.8	69	7.6	2	2.2	93	0.7	0.25	79	100	3.6	3.1	CCNC(=O)c1cn2ncnc(Nc3cc(C(=O)NOC)ccc3C)c2c1C
0.8	2.1	72	1.5	13.1	1.2	31	2.1	0.5	34	90	3.8	3.7	CONC(=O)c1ccc(C)c(Nc2ncnn3cc(C(=O)N[C@@H](C)c4ccccc4)c(C)c23)c1
–	0.4	–	–	–	–	–	0.7	–	–	–	–	–	CCCNC(=O)c1cn2ncnc(Nc3cc(NC(=O)OCC)ccc3C)c2c1C
